These results are taken from PMC9530613 (Redox Biology, 2022).

pIC50: −log10 of the molar value.

One may read the pIC50 as the negative decadic logarithm of the IC50, by convention in mol/L.

The test system of data set [1] is SH-SY5Y cells. In words: Hydrogen peroxide cytotoxicity, SRB assay. In kind it is cell-based, human. Particulars: in the presence of I3MT3. In outline:
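SH-SY5Y cells (MEM-F12, 15% FBS, 37 °C, 5% CO2) exposed to 100 μM H2O2 ± test compound ± I3MT3 for 24 h at 37 °C. Fixed with 10% TCA for 1 h at 4 °C, washed, then stained 1 h at room temperature with 0.04% w/v SRB in 1% acetic acid. Washed with 1% acetic acid, dried, dye dissolved in 10 mM Tris base (pH 10.5), A510 read. One-way ANOVA with Tukey test.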
(In general: The SRB assay estimates cell density from bound dye.)

The test system of data set [2] is SH-SY5Y cells. Description: Aβ1-42 amyloid toxicity assay, CCK-8. It counts as cell-based, human. In outline:
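Human neuroblastoma SH-SY5Y cells in MEM-F12 (1:1) with 15% FBS, at 37 °C and 5% CO2, grown to 70% confluence. Monomer-rich Aβ1-42 (HFIP-treated, sonicated) added at 20 μM with or without varying test compound concentrations, ± I3MT3, for 24 h; scrambled Aβ peptide as control. CCK-8 added for 3 h at 37 °C, absorbance at 450 nm. One-way ANOVA with Tukey test.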

Data set [3] can be described thus: DPPH radical scavenging assay. In kind it is biochemical. Particulars: read-out: IC50, DPPH radical scavenging; DPPH 150 μM, 30 min, room temperature. In outline:
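Test compound at various concentrations incubated with DPPH (150 μM in 80% ethanol) for 30 min at room temperature. Radical scavenging read as absorbance at 517 nm.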
(In general: Loss of DPPH colour is used to gauge radical scavenging.)

As for `Cc1cc(=O)[nH]c(SCC(=O)c2cccc3ccccc23)n1` [I3MT3], in the data set with SH-SY5Y cells [1], the “exacerbation of H2O2 cytotoxicity, rise over H2O2 alone” value turned out to be 20%. For the same compound, the “effect of 3MST inhibitor on protective effect of sulfanegen against Aβ1-42 toxicity” value in the data set on SH-SY5Y cells [2] (Aβ1-42 20 μM + sulfanegen + I3MT3) is on record as “completely abolished”. For the same compound, the “exacerbation of Aβ1-42 cytotoxicity, rise over Aβ1-42 alone” value in the data set with SH-SY5Y cells [2] (in the presence of I3MT3) was found to be 10%.
Turning to `O=C1O[C@H]([C@@H](O)CO)C(O)=C1O` [ascorbic acid], the pIC50 in data set [3] was 3.85.
